Measurements gathered from unrelated publications.
Protocols differ between the studies behind these lines. In brackets after ≈: the same amount, converted by molar mass.

| SMILES | target or system | test | system | conditions | quantity | value |
| --- | --- | --- | --- | --- | --- | --- |
| O=C1C=C(OCc2cn(-c3ccc(F)cc3)nn2)C(=O)c2ccccc21 | Escherichia coli | microbial growth, broth dilution | ATCC25922 |  | IC50 | 165 µg/mL (≈ 472 µM) |
| c1cncc(-c2cccc(Nc3nccc(NC4CCC4)n3)c2)c1 | MV4-11 | cell growth or viability, ATP luminescence |  | 72 h | EC50 | > 17000 nM |
| Cc1cnc(Nc2ccc(N3CCN(C)CC3)cc2)nc1Nc1cccc(S(=O)(=O)NC(C)(C)C)c1 | Staphylococcus aureus | microbial growth | NCTC8325 |  | MIC | > 30 µM |
| Cc1nn(-c2nc3ccc(Cl)cc3s2)c2c1C(=O)c1ccccc1-2 | Staphylococcus aureus | microbial growth, well diffusion | NCIM5021 | 500 µg/mL | inhibition zone | 10 mm |
| COC(C)(C)CCC[C@](C)(O)[C@H]1CC[C@]2(C)[C@@H]1[C@H](O)C[C@@H]1[C@@]3(C)CC[C@H](O)C(C)(C)[C@@H]3CC[C@]12C | BEAS-2B | cell growth or viability |  | 25 µM, 24 h | inhibition | ~50% |
| O=C(NOCC(O)CO)c1cc(Br)c(F)c(F)c1Nc1ccc(I)cc1F (centres unmarked) | Staphylococcus aureus | microbial growth | NCTC8325 |  | MIC | > 30 µM |
| Cc1ccc(C(C)C)cc1OS(=O)(=O)c1ccccc1 | Escherichia coli | microbial growth, broth dilution | ATCC25922 |  | IC50 | 113 µg/mL |
| CC(C)Nc1ccnc(Nc2cccc(-c3ncco3)c2)n1 | MV4-11 | cell growth or viability, ATP luminescence |  | 72 h | EC50 | 1060 nM |
| CC(C)c1nn(-c2nc3ccccc3s2)c2c1C(=O)c1ccccc1-2 | Staphylococcus aureus | microbial growth, well diffusion | NCIM5021 | 500 µg/mL | inhibition zone | 10 mm |
| c1ccc(-c2ccc(Nc3nccc(NC4CCCCC4)n3)cc2)nc1 | MV4-11 | cell growth or viability, ATP luminescence |  | 72 h | EC50 | 41 nM |
| Cn1cnc(-c2cc3nccc(Oc4ccc(NC(=S)NC(=O)Cc5ccccc5)cc4F)c3s2)c1 | Staphylococcus aureus | microbial growth | NCTC8325 |  | MIC | > 30 µM |
